# Reference: PMC2232887 (The Journal of General Physiology, 2000)
# Where “and” joins values, the source holds several entries; their conditions need not be identical. Equal entries are not always repeated. Where two headings read alike, the source gives them in different places.
# Experiments:
# [1] = target: hybrid OLFα+RETβ channels (UniProt Q00195+Q28181); type: biochemical; settings: for block of channels by L-cis diltiazem: 10 μM L-cis diltiazem
# Outline: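 Xenopus oocytes were co-injected with olfactory α and rod β subunit mRNAs. Inside-out patches were recorded at 21–24°C in standard patch solution (115 mM NaCl, 5 EGTA, 1 EDTA, 5 HEPES, pH 7.5), held at −75 mV. Rod β incorporation was checked by applying 10 μM l-cis diltiazem. Currents were normalised to Imax at 2 mM cGMP.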
# [2] = tested on: heteromeric RETα+β channels; type: biochemical, bovine; settings: 10 μM L-cis diltiazem, saturating (2 mM) cGMP
# native rod CNG channels = assay: Inside-out patch recording of native rod CNG channels from rod outer segments; type: biochemical, tiger salamanders (Ambystoma tigrinum); settings: for effect on the kinetics, cGMP sensitivity, or maximal current: in the absence of genistein
# Outline: (§1)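 Dark-adapted (1 h) tiger salamanders were anaesthetised in ice-cold […] (1 g/liter, 20 min). Retinas were triturated under dim red light, and inside-out patches were excised from rod or cone outer segments. Pipettes were 3–5 MΩ (115 mM NaCl, 5 EGTA, 1 EDTA, 5 HEPES, pH 7.5). Held at −75 mV; currents normalised to 2 mM cGMP Imax. Closed channels were pre-exposed 1 min to test compound, then given 2 mM cGMP. Ki from modified Hill fit.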
# [3] = target: T1, heteromeric OLFα+β channels (Rattus norvegicus, UniProt Q00195+Q64359); type: biochemical; settings: closed and fully activated channels
# T1 sequence (Q00195 1-664): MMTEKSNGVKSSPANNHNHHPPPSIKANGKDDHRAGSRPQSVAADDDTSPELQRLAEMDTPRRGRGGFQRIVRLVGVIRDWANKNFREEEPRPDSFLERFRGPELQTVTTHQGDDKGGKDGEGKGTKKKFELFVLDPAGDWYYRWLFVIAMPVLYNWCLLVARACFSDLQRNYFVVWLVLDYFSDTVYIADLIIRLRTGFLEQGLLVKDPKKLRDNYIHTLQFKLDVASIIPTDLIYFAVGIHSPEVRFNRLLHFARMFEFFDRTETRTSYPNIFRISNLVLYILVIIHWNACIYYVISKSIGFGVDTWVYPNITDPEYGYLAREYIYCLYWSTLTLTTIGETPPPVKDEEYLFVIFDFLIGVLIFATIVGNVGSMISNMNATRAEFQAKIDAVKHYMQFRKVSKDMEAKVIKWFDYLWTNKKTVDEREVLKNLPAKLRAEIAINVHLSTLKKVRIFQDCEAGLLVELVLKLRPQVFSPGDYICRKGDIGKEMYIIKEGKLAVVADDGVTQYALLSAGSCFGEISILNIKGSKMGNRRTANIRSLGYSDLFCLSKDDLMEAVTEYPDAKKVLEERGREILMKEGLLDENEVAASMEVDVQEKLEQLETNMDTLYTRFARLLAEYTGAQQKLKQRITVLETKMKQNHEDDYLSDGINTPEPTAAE
# T1 sequence (Q64359 1-575): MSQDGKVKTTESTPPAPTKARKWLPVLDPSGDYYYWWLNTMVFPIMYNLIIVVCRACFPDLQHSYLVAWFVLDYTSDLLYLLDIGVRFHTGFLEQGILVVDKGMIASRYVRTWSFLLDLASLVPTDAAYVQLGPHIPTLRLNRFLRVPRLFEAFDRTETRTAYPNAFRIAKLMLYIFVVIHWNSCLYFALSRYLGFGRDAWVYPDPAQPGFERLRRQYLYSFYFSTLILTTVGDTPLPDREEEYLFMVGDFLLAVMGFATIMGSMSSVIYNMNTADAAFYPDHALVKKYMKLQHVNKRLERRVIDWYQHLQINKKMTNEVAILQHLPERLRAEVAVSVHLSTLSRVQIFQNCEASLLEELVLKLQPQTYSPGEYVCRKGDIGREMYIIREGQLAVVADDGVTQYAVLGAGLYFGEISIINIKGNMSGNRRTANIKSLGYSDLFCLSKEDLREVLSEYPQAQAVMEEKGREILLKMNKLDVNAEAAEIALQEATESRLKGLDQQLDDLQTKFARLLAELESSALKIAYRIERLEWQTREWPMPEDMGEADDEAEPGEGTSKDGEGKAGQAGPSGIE
# native cone CNG channels = assay: Inside-out patch recording of native cone CNG channels from cone outer segments; type: biochemical, tiger salamanders (Ambystoma tigrinum)
# Outline: as §1
# [4] = target: T2, homomeric RETα channels (α subunits of the bovine rod photoreceptor CNG channel) (Bos taurus, UniProt Q00194); type: biochemical
# T2 sequence (Q00194 1-690): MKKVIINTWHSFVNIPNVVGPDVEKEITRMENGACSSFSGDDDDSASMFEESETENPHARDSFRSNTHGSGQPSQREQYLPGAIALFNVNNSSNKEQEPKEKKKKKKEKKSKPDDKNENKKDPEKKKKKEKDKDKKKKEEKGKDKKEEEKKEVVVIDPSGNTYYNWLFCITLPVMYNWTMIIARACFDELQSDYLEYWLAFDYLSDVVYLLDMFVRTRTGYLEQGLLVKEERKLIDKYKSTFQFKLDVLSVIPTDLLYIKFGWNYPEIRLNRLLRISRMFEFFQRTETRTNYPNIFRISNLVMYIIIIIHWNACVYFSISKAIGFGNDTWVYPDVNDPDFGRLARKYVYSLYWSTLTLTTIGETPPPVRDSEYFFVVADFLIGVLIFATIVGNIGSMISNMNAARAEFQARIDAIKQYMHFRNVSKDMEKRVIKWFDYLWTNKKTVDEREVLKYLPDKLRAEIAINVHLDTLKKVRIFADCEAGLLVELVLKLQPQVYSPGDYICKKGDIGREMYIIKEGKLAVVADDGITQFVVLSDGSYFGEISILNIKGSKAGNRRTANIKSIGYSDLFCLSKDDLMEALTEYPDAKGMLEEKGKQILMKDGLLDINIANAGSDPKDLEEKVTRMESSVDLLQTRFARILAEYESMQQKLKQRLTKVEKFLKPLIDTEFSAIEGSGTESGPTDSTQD
# Outline: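 Bovine rod CNG α-subunit cRNA was injected into Xenopus oocytes (50 nl at 1 ng/nl). After 2–7 d, vitelline membrane was removed. Inside-out patches were recorded at 21–24°C with 2–3 MΩ pipettes in standard patch solution (115 mM NaCl, 5 EGTA, 1 EDTA, 5 HEPES, pH 7.5), held at −75 mV. Perfusion switched in 50 ms. Test compound (DMSO stock) was applied before or after 2 mM cGMP. Ki and Hill coefficient from modified Hill fit.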
# [5] = target: T3, homomeric OLFα channels (rat olfactory CNG channels) (Rattus norvegicus, UniProt Q00195); type: biochemical; settings: concentrations up to 500 μM
# T3 sequence (Q00195 1-664): T1 sequence (Q00195 1-664)
# [6] = tested on: native olfactory CNG channels; type: biochemical, tiger salamanders
# Outline: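 Olfactory epithelium from land-phase tiger salamanders was digested with papain for 18–22 min at 21°C, washed 10 min in ice-cold solution and triturated to single neurons. Excised patches used 10–20 MΩ pipettes. Held at −75 mV; currents normalised to 2 mM cGMP Imax; mean ± SEM.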
# [7] = target: heteromeric RETα+β channels (Bos taurus, UniProt Q00194); type: biochemical, bovine
# [8] = closed channels, saturating genistein (500 μM)
# [9] = fully activated, saturating cGMP (2 mM)
# heteromeric RETα+β channels (Bos taurus, UniProt Q00194), sequence (Q28181 whole entry partner, one chain of several): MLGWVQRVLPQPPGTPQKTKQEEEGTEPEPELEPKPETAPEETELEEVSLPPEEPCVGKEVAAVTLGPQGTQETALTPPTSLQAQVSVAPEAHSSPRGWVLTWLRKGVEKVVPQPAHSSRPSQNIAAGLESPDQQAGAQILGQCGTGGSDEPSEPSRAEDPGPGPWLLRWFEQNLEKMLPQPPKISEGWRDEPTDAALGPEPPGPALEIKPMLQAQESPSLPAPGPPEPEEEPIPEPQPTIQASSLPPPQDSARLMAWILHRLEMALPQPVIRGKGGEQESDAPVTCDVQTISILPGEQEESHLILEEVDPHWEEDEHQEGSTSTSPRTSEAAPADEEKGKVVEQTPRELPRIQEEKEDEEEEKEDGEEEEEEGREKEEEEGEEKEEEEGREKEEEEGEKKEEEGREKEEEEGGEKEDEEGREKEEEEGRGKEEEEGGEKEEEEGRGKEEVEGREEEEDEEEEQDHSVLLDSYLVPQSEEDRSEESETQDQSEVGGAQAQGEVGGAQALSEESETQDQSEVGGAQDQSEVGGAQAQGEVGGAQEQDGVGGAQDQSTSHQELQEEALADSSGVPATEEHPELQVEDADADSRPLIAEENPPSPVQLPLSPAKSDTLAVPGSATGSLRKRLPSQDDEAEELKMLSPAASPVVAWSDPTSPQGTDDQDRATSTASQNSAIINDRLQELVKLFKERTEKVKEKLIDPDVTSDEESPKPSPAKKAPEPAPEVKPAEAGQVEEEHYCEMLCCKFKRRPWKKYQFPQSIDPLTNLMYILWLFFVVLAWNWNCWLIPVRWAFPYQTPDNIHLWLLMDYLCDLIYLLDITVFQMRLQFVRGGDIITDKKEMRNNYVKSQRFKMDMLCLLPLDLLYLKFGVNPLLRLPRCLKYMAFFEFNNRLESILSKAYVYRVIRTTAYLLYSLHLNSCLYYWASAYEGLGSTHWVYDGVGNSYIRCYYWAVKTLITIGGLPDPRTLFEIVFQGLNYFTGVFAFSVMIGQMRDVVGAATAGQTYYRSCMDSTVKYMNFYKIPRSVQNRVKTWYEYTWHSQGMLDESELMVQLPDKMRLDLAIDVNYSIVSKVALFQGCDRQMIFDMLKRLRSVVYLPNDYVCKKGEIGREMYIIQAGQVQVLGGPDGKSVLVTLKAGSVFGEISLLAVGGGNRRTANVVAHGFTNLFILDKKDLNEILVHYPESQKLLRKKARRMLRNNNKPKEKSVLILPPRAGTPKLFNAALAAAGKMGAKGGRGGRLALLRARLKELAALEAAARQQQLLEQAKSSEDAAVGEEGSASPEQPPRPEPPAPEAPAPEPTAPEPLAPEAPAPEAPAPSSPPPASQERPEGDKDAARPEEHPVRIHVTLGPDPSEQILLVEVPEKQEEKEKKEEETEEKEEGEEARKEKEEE
# hybrid OLFα+RETβ channels, sequence (Q28181 whole entry, one chain of several): as the sequence (Q28181 whole entry partner, one chain of several) above
smiles,measurement,setting,value
COc1ccc([C@H]2Sc3ccccc3N(CCN(C)C)C(=O)[C@H]2OC(C)=O)cc1 (relative stereo) [L-cis diltiazem],block of channels by L-cis diltiazem,[1]; OLFα to RETβ mRNA ratio 1:1.5,36.8 ± 2.9%
same,block of channels by L-cis diltiazem,[1]; OLFα to RETβ mRNA ratio 1:3,32.8 ± 1.4%
same,inhibition of channels by L-cis diltiazem,[2]; RETα to RETβ mRNA ratio 1:5,50%
same,inhibition of channels by L-cis diltiazem,[2]; RETα to RETβ mRNA ratio 1:8,78%
same,inhibition of channels by L-cis diltiazem,[2]; RETα to RETβ mRNA ratio 1:10,80%
"Nc1ncnc2c1ncn2[C@@H]1O[C@H](COP(=O)(O)OP(=O)(O)NP(=O)(O)O)[C@@H](O)[C@H]1O [AMP-PNP, adenylylimidodiphosphate]","effect on the kinetics, cGMP sensitivity, or maximal current",native rod CNG channels,no effect
O=CN/C=C/c1cc(O)ccc1O [erbstatin],"effect on the kinetics, cGMP sensitivity, or maximal current",native rod CNG channels,no effect
O=c1c(-c2ccc(O)cc2)coc2cc(O)cc(O)c12 [genistein],genistein inhibition compared with native olfactory channels,[3],inhibited to an even greater extent than were native olfactory channels
same,maximal inhibition of closed channels by saturating genistein,native cone CNG channels; [8],50 ± 3%
same,inhibition of fully activated channels by genistein,native cone CNG channels; [9],37 ± 3%
same,effect of genistein on hybrid channels,[1]; closed and fully activated states,no effect
same,Hill coefficient of genistein inhibition,[4]; closed channels,~2
same,inhibition of fully activated channels by genistein,[4]; [9],67 ± 4%
same,Hill coefficient of genistein inhibition,"[4]; open, fully activated channels",~1
same,time constant of genistein inhibition,"[4]; open, fully activated channels",9 s
same,Ki,"[4]; read-out: apparent K i for genistein, closed channels",4 µM
same,genistein inhibition of closed channels,[5]; closed channels,fails to inhibit
same,genistein inhibition of fully activated channels,[5]; fully activated channels,fails to inhibit
same,maximal inhibition of closed channels by saturating genistein,[6]; [8],28 ± 4%
same,inhibition of fully activated channels by genistein,[6]; [9],11 ± 4%
same,Hill coefficient of genistein inhibition,[7]; closed channels,~2 and ~1
same,Hill coefficient of genistein inhibition,"[7]; open, fully activated channels",~1
same,time constant of genistein inhibition,"[7]; open, fully activated channels",~1 s
same,τ of slowly activating CNG current component after genistein pretreatment,"native rod CNG channels; closed channels pre-exposed to 100 μM genistein for 1 min, then 2 mM cGMP",8.5 s
same,maximal inhibition of closed channels by saturating genistein,native rod CNG channels; [8],61 ± 8%
same,inhibition of fully activated channels by genistein,native rod CNG channels; [9],31 ± 4%
same,time constant of genistein inhibition,"native rod CNG channels; open, fully activated channels",1.2 s
